Data published in ChEMBL document CHEMBL1126826, “2'-(Trimethylammonio)ethyl 4-(hexadecyloxy)-3(S)-methoxybutanephosphonate: a novel potent antineoplastic agent” (J Med Chem, 1993).
Values joined by “and” are separate entries in the source; they are usually repeats but may differ in a detail not shown here. Identical values can stand only once.

How the values were obtained:
[1] = Effect on […] cell growth expressed as percent number of colonies compared to control at a concentration of 5 uM; type: functional, Mus musculus
Method in brief: (§1)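 WEHI-3B murine cells grown in methyl cellulose/RPMI colony (clonogenic) assay with compound at a range of concentrations for 5 days in 60-mm dishes. Colonies counted after 5 days and expressed as percentage of untreated control colonies. Mean of three experiments run in triplicate ± SD. IC50 taken from the concentration-response.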

[2] = Compounds were evaluated for antineoplastic activity against […] cells using clonogenic assays.; type: functional, cell-based; details: Mus musculus; method in brief: as §1
[3] = Effect on […] cell growth expressed as percent number of colonies compared to control at a concentration of 1.2 uM; type: functional, Mus musculus; method in brief: as §1
[4] = Effect on […] cell growth expressed as percent number of colonies compared to control at a concentration of 10 uM; type: functional, Mus musculus; method in brief: as §1
[5] = Effect on […] cell growth expressed as percent number of colonies compared to control at a concentration of 2.5 uM; type: functional, Mus musculus; method in brief: as §1
[6] = Effect on […] cell growth expressed as percent number of colonies compared to control at a concentration of 20 uM; type: functional, Mus musculus; method in brief: as §1
[7] = Effect on […] cell growth expressed as percent number of colonies compared to contro at a concentration of 20 uM; type: functional, Mus musculus; method in brief: as §1
[8] = Effect on […] cell growth expressed as percent number of colonies compared to contro at a concentration of 10 uM; type: functional, Mus musculus; method in brief: as §1
[9] = Effect on […] cell growth expressed as percent number of colonies compared to contro at a concentration of 5 uM; type: functional, Mus musculus; method in brief: as §1
[10] = Effect on […] cell growth expressed as percent number of colonies compared to contro at a concentration of 1.2 uM; type: functional, Mus musculus; method in brief: as §1
[11] = Effect on […] cell growth expressed as percent number of colonies compared to contro at a concentration of 2.5 uM; type: functional, Mus musculus; method in brief: as §1
[12] = Compounds were evaluated for antineoplastic activity against […] cells using clonogenic assays; type: functional, cell-based; details: Mus musculus; method in brief: as §1
[13] = Effect on […] cell growth expressed as percent number of colonies compared to contro at a concentration of 0.6 uM; type: functional, cell-based; details: Mus musculus; method in brief: as §1

| IC50 [2] | IC50 [12] | SMILES | Control [1] | Control [3] | Control [4] | Control [5] | Control [6] | Control [7] | Control [8] | Control [9] | Control [10] | Control [11] | percent of control colonies [13] |
| --- | --- | --- | --- | --- | --- | --- | --- | --- | --- | --- | --- | --- | --- |
| 2500 nM |  | CCCCCCCCCCCCCCCCOC[C@H](CCP(=O)([O-])OCC[N+](C)(C)C)OC | 58% and 48% | 95% | 30% | 88% | 32% |  |  |  |  |  |  |
|  | 2500 nM | CCCCCCCCCCCCCCCCCCOCC(COP(=O)([O-])OCC[N+](C)(C)C)OC (stereo not drawn) [EDELFOSINE] |  |  |  |  |  | 30% | 36% | 48% | 91% | 68% | 105% |
